# Source: ChEMBL document CHEMBL1221339, “Modulation of the inhibitor properties of dipeptidyl (acyloxy)methyl ketones toward the CaaX proteases” (Bioorg Med Chem, 2010)
# The source made the active and inactive calls. The calls are words filed in the database; no cut-off is given here.
# Biological target: T1, CAAX prenyl protease 2 (Saccharomyces cerevisiae S288c) (UniProt Q03530)
# T1 sequence (whole entry): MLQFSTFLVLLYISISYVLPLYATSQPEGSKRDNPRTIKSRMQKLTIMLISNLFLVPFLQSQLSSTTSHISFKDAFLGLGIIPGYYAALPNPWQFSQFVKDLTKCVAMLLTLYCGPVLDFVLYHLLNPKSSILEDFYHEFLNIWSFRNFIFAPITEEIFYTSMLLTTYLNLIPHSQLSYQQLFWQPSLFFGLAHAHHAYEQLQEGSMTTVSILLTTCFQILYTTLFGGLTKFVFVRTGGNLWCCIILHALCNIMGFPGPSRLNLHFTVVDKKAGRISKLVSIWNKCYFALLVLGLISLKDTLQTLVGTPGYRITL
# Test: Inhibition of Saccharomyces cerevisiae SM3614 Ras converting enzyme 1 at 100 uM after 60 mins by fluorescence based proteolysis assay
# Method in brief: (§1)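 Membranes enriched for yeast Rce1p (plasmid pWS479 in SM3614, ste24Δ rce1Δ), 0.25 mg/mL final in 100 mM HEPES pH 7.5, 5 mM MgCl2. Pretreated 15 min at 30 °C with 100 µM compound, then 20 µM quenched ABz-KSKTKC(farnesyl)QLIM added. Fluorescence 320/420 nm read every 30–60 s for 60 min at 30 °C. Initial velocities give % activity vs DMSO. At least 4 replicates.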
row,Activity,SMILES
1,inactive,NCCCC[C@H](NC(=O)[C@H](Cc1ccccc1)NC(=O)OCc1ccccc1)C(=O)O
2,Active,Cc1ccc(C(=O)OCC(=O)[C@H](CCCNC(=N)N)NC(=O)[C@H](Cc2ccccc2)NC(=O)OCc2ccccc2)cc1
3,Active,Cc1cc(C)c(C(=O)OCC(=O)[C@H](CCCNC(=N)N)NC(=O)[C@H](Cc2ccccc2)NC(=O)OCc2ccccc2)c(C)c1
4,Active,N=C(N)NCCC[C@H](NC(=O)[C@H](Cc1ccccc1)NC(=O)OCc1ccccc1)C(=O)COC(=O)c1ccccc1
5,Active,Cc1ccc(C(=O)OCC(=O)[C@H](C)NC(=O)[C@H](Cc2ccccc2)NC(=O)OCc2ccccc2)cc1
6,inactive,"CC(=O)NC(Cc1ccc(O)cc1)C(=O)N[C@@H](Cc1ccccc1)C(=O)NCC(=O)COC(=O)c1c(C)cccc1C (single isomer, unassigned)"
7,Active,Cc1cccc(C)c1C(=O)OCC(=O)[C@H](C)NC(=O)[C@H](Cc1ccccc1)NC(=O)OCc1ccccc1
8,Active,C[C@H](NC(=O)[C@H](Cc1ccccc1)NC(=O)OCc1ccccc1)C(=O)COC(=O)c1c(C(F)(F)F)cccc1C(F)(F)F
9,inactive,CC(C)(C)OC(=O)NCCCC[C@H](NC(=O)[C@H](Cc1ccccc1)NC(=O)OCc1ccccc1)C(=O)CBr
10,Active,N=C(N)NCCC[C@H](NC(=O)[C@H](Cc1ccccc1)NC(=O)OCc1ccccc1)C(=O)COC(=O)c1ccc([N+](=O)[O-])cc1
11,Active,COc1ccc(C(=O)OCC(=O)[C@H](CCCNC(=N)N)NC(=O)[C@H](Cc2ccccc2)NC(=O)OCc2ccccc2)cc1
12,inactive,CC(C)(C)OC(=O)NCCCC[C@H](NC(=O)[C@H](Cc1ccccc1)NC(=O)OCc1ccccc1)C(=O)O
13,Active,Cc1cccc(C)c1C(=O)OCC(=O)[C@H](CCCNC(=N)N)NC(=O)[C@H](Cc1ccccc1)NC(=O)OCc1ccccc1
14,Active,COc1ccc(C(=O)OCC(=O)[C@H](C)NC(=O)[C@H](Cc2ccccc2)NC(=O)OCc2ccccc2)cc1
15,Active,N=C(N)NCCC[C@H](NC(=O)[C@H](Cc1ccccc1)NC(=O)OCc1ccccc1)C(=O)COC(=O)c1c(C(F)(F)F)cccc1C(F)(F)F
16,inactive,CC(=O)N[C@@H](Cc1ccc(O)cc1)C(=O)N[C@@H](Cc1ccccc1)C(=O)N[C@@H](CCCNC(=N)N)C(=O)COC(=O)c1c(C)cccc1C
17,Active,Cc1cc(C)c(C(=O)OCC(=O)[C@H](C)NC(=O)[C@H](Cc2ccccc2)NC(=O)OCc2ccccc2)c(C)c1
18,Active,C[C@H](NC(=O)[C@H](Cc1ccccc1)NC(=O)OCc1ccccc1)C(=O)COC(=O)c1ccccc1
19,Active,C[C@H](NC(=O)[C@H](Cc1ccccc1)NC(=O)OCc1ccccc1)C(=O)COC(=O)c1ccc([N+](=O)[O-])cc1

# System: Saccharomyces cerevisiae
# Test: Inhibition of Saccharomyces cerevisiae SM3614 Ras converting enzyme 1 Ste24 mutant at 100 uM after 60 mins by fluorescence based proteolysis assay
# Method in brief: as §1, with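 “Ste24p” for “Rce1p”, “pSM1282” for “pWS479”, “ABz-KSKTKC(farnesyl)VIQL” for “quenched ABz-KSKTKC(farnesyl)QLIM”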
row,Activity,SMILES
1,inactive,NCCCC[C@H](NC(=O)[C@H](Cc1ccccc1)NC(=O)OCc1ccccc1)C(=O)O
2,Active,Cc1ccc(C(=O)OCC(=O)[C@H](CCCNC(=N)N)NC(=O)[C@H](Cc2ccccc2)NC(=O)OCc2ccccc2)cc1
3,Active,Cc1cc(C)c(C(=O)OCC(=O)[C@H](CCCNC(=N)N)NC(=O)[C@H](Cc2ccccc2)NC(=O)OCc2ccccc2)c(C)c1
4,Active,N=C(N)NCCC[C@H](NC(=O)[C@H](Cc1ccccc1)NC(=O)OCc1ccccc1)C(=O)COC(=O)c1ccccc1
5,Active,Cc1ccc(C(=O)OCC(=O)[C@H](C)NC(=O)[C@H](Cc2ccccc2)NC(=O)OCc2ccccc2)cc1
6,inactive,"CC(=O)NC(Cc1ccc(O)cc1)C(=O)N[C@@H](Cc1ccccc1)C(=O)NCC(=O)COC(=O)c1c(C)cccc1C (single isomer, unassigned)"
7,Active,Cc1cccc(C)c1C(=O)OCC(=O)[C@H](C)NC(=O)[C@H](Cc1ccccc1)NC(=O)OCc1ccccc1
8,Active,C[C@H](NC(=O)[C@H](Cc1ccccc1)NC(=O)OCc1ccccc1)C(=O)COC(=O)c1c(C(F)(F)F)cccc1C(F)(F)F
9,inactive,CC(C)(C)OC(=O)NCCCC[C@H](NC(=O)[C@H](Cc1ccccc1)NC(=O)OCc1ccccc1)C(=O)CBr
10,Active,N=C(N)NCCC[C@H](NC(=O)[C@H](Cc1ccccc1)NC(=O)OCc1ccccc1)C(=O)COC(=O)c1ccc([N+](=O)[O-])cc1
11,Active,COc1ccc(C(=O)OCC(=O)[C@H](CCCNC(=N)N)NC(=O)[C@H](Cc2ccccc2)NC(=O)OCc2ccccc2)cc1
12,inactive,CC(C)(C)OC(=O)NCCCC[C@H](NC(=O)[C@H](Cc1ccccc1)NC(=O)OCc1ccccc1)C(=O)O
13,Active,Cc1cccc(C)c1C(=O)OCC(=O)[C@H](CCCNC(=N)N)NC(=O)[C@H](Cc1ccccc1)NC(=O)OCc1ccccc1
14,Active,COc1ccc(C(=O)OCC(=O)[C@H](C)NC(=O)[C@H](Cc2ccccc2)NC(=O)OCc2ccccc2)cc1
15,Active,N=C(N)NCCC[C@H](NC(=O)[C@H](Cc1ccccc1)NC(=O)OCc1ccccc1)C(=O)COC(=O)c1c(C(F)(F)F)cccc1C(F)(F)F
16,inactive,CC(=O)N[C@@H](Cc1ccc(O)cc1)C(=O)N[C@@H](Cc1ccccc1)C(=O)N[C@@H](CCCNC(=N)N)C(=O)COC(=O)c1c(C)cccc1C
17,Active,Cc1cc(C)c(C(=O)OCC(=O)[C@H](C)NC(=O)[C@H](Cc2ccccc2)NC(=O)OCc2ccccc2)c(C)c1
18,Active,C[C@H](NC(=O)[C@H](Cc1ccccc1)NC(=O)OCc1ccccc1)C(=O)COC(=O)c1ccccc1
19,Active,C[C@H](NC(=O)[C@H](Cc1ccccc1)NC(=O)OCc1ccccc1)C(=O)COC(=O)c1ccc([N+](=O)[O-])cc1
